In ChEMBL document CHEMBL1132588, “Synthesis, CoMFA analysis, and receptor docking of 3,5-diacyl-2, 4-dialkylpyridine derivatives as selective A3 adenosine receptor antagonists” (J Med Chem, 1999):

Columns and labels:
[1] = species: Rattus norvegicus; assay: Ratio of the binding affinities against rat A3 receptor / rat A3 receptor, Ki(rA1) / Ki (rA3).
How it was run: (§1)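 Ratio of Ki values from binding assays. For A3, [125I]AB-MECA (final 0.3 nM) bound membranes of HEK-293 cells expressing human A3 (clone HS-21a) or CHO cells expressing rat A3, in Tris/Mg2+/EDTA buffer at pH 8.0. For rat A1, [3H]R-PIA bound cerebral cortex membranes, with adenosine deaminase (3 units/mL) present, including a 30 min preincubation at 30 °C.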

[2] = species: Rattus norvegicus; assay: Ratio of the binding affinities against rat A3 receptor / human A3 receptor, Ki(rA1) / Ki (hA3).; how it was run: as §1
[3] = molecular target: T1, Adenosine receptor A3 (Homo sapiens, UniProt P0DMS8); assay: (§2) Displacement of specific [125 I]AB-MECA binding at human Adenosine A3 receptor expressed in HEK cells; format: cell-based, HEK293
T1 sequence (P0DMS8 whole entry): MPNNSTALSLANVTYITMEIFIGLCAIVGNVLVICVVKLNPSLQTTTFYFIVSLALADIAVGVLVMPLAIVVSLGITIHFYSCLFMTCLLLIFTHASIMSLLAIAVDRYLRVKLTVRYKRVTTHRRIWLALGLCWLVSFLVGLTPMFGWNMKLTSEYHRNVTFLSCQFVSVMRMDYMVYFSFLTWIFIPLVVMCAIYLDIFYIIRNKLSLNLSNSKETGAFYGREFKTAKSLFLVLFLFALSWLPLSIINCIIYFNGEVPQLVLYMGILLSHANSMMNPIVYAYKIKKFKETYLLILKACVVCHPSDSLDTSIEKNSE
How it was run: (§3)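 Membranes from HEK-293 cells stably expressing human A3 receptor (clone HS-21a), or from CHO cells stably expressing rat A3 receptor (rat: n = 3-5), in 50 mM Tris, 10 mM Mg2+, 1 mM EDTA, pH 8.0. Membranes at 0.3 mg protein/mL with [125I]AB-MECA at 0.3 nM final. Nonspecific binding defined with R-PIA. Competitors were dissolved in DMSO (≤2% final) and tested at ≥5 concentrations spanning 3 log units. Bound ligand was separated by GF/B filtration with three buffer rinses; Ki was derived.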

[4] = species: Rattus norvegicus; assay: Ratio of binding affinities for rat A1 receptor against human A3 receptor, [Ki(rA1) / Ki (hA3)].; how it was run: as §1
[5] = molecular target: T2, Adenosine receptor A3 (Rattus norvegicus, UniProt P28647); assay: (§4) Displacement of specific [125I]AB-MECA binding at rat Adenosine A3 receptor stably expressed in CHO cells; format: cell-based
T2 sequence (P28647 whole entry): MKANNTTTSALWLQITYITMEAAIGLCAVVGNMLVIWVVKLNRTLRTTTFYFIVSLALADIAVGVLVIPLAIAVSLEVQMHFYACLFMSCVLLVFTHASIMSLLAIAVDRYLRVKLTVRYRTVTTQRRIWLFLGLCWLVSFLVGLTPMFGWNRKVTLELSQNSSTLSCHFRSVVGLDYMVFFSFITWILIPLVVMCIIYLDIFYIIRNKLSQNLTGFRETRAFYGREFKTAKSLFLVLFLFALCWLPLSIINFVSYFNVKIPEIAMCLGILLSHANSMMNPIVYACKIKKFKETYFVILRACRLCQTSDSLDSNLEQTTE

[6] = molecular target: Adenosine receptor A2a (Rattus norvegicus) (UniProt P30543); assay: (§5) Displacement of specific [3H]-CGS- 21680 binding to Adenosine A2A receptor in rat striatal membranes; format: cell membranes; conditions: Membrane
Sequence of Adenosine receptor A2a (Rattus norvegicus) (P30543 whole entry): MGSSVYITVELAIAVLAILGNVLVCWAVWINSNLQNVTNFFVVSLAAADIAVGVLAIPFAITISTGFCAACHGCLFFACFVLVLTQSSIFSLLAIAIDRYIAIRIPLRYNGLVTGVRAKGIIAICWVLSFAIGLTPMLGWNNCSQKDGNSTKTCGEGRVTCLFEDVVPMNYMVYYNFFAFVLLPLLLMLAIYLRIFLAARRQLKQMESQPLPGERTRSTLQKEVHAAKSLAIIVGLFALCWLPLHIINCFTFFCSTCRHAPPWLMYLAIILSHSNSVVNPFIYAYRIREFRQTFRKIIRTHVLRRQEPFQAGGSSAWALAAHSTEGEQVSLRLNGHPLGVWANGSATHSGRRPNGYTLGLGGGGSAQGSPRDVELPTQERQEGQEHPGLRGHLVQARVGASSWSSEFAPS
How it was run: (§6)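 Rat striatal membranes labelled with [3H]CGS 21680 for A2A binding. Adenosine deaminase (3 units/mL) was present during membrane preparation, during a 30 min preincubation at 30 °C, and during radioligand incubation. Competitors were dissolved in DMSO and diluted in buffer (DMSO ≤2%).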

[7] = molecular target: T3, Adenosine receptor A1 (Rattus norvegicus, UniProt P25099); assay: Displacement of specific [3H]-CGS- 21680R-PIA binding to Adenosine A1 receptor in rat brain membranes.; format: cell membranes; conditions: in the assay text read “[3H]R-PIA” for “[3H]-CGS- 21680R-PIA”
T3 sequence (P25099 whole entry): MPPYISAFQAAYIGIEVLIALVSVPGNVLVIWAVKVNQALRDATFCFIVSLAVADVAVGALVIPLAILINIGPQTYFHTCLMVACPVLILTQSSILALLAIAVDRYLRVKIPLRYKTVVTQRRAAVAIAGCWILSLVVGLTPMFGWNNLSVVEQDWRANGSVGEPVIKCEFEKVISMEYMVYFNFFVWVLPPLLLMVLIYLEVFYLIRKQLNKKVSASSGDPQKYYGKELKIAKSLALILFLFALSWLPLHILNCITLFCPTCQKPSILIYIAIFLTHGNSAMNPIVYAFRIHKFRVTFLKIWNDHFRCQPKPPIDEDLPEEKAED
How it was run: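 A1 binding used [3H]R-PIA on rat cerebral cortex membranes. Adenosine deaminase (3 units/mL) was included in membrane preparation, in a 30 min preincubation at 30 °C, and throughout radioligand incubation. Competitors were DMSO stocks diluted in buffer, with DMSO never above 2%.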

[8] = molecular target: T4, Adenosine receptor A3 (Homo sapiens) (UniProt P0DMS8); assay: as §2; format: cell-based; conditions: HEK293
T4 sequence (whole entry): T1 sequence (P0DMS8 whole entry)

[9] = molecular target: T4, Adenosine receptor A3 (Homo sapiens); assay: Displacement of specific[125 I]AB-MECA binding at human Adenosine A3 receptor expressed in HEK cells at 10 e-4M; format: cell-based; conditions: HEK293
[10] = molecular target: Adenosine receptor A2a (Rattus norvegicus) (UniProt P30543); assay: Displacement of specific [3H]-CGS- 21680 binding to Adenosine A2A receptor in rat striatal membranes at 10 e-5M; format: cell membranes; conditions: Membrane
[11] = molecular target: Adenosine receptor A2a (Rattus norvegicus) (UniProt P30543); assay: as §5; format: cell membranes; set-up: concentration or dose not given beside the values; conditions: Membrane, concentration not given here; how it was run: as §6
[12] = molecular target: T3, Adenosine receptor A1; assay: Displacement of specific [3H]R-PIA binding to Adenosine A1 receptor in rat brain membranes.
[13] = molecular target: Adenosine receptor A2a (Rattus norvegicus) (UniProt P30543); assay: Displacement of specific [3H]-CGS- 21680 binding to Adenosine A2A receptor in rat striatal membranes at 10 e-4M; format: cell membranes; conditions: Membrane
[14] = molecular target: T5, Adenosine receptor A3 (Rattus norvegicus) (UniProt P28647); assay: as §4; format: cell-based
T5 sequence (whole entry): T2 sequence (P28647 whole entry)
How it was run: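 Membranes from CHO cells stably expressing rat A3 receptor (0.3 mg protein/mL) were incubated with [125I]AB-MECA (final 0.3 nM) and test compound in 50 mM Tris, 10 mM Mg2+, 1 mM EDTA, pH 8.0. Compounds were dissolved in DMSO, with DMSO never exceeding 2%. At least five competitor concentrations spanning 3 orders of magnitude were tested. Nonspecific binding was defined with R-PIA. Bound ligand was collected by filtration over GF/B filters; n = 3-5.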

[15] = molecular target: T4, Adenosine receptor A3 (Homo sapiens); assay: as §2; format: cell-based; conditions: HEK293; concentration not given here; how it was run: as §3
[16] = molecular target: Adenosine receptor A2a (Rattus norvegicus, UniProt P30543); assay: Inhibition of [3H]-CGS- 21680 binding to Adenosine A2A receptor in rat striatal membranes.; format: cell membranes, Membrane
Sequence of Adenosine receptor A2a (P30543 whole entry): as the sequence (P30543 whole entry) above

Row | SMILES | Ratio [1] | Ratio [2] | Ki [3] | Ratio [4] | Ki [7] | pKi [8] | Ki [12] | also measured
1 | CCCOC(=O)c1c(-c2ccccc2)nc(CC)c(C(=O)SCCCF)c1CCC | 81 | 1.9 | 0.0828 µM | 150 | 12.6 µM | 7.08 | – | Ki [5]: 0.156 µM; Displacement [6]: < 10%
2 | CCOC(=O)c1c(-c2ccccc2)nc(CC)c(C(=O)SCC)c1CCCN1C(=O)c2ccccc2C1=O | – | – | – | – | 5.24 µM | – | – | Displacement [9]: 28%; Displacement [6]: 10%
3 | CCCOC(=O)c1c(-c2ccccc2)nc(CC)c(C(=O)SCC)c1CC | 42 | 22 | – | 820 | – | 8.08 | – | Displacement [10]: 10%
4 | CCCc1c(C(=O)SCC)c(CCSC(C)=O)nc(-c2ccccc2)c1C(=O)OCC | – | – | 0.193 µM | 68 | – | 6.71 | 13.2 µM | inhibition [11]: 30%
5 | CCCCCCSC(=O)c1c(CC)nc(-c2cccc(Cl)c2)c(C(=O)OCCC)c1CC | – | – | 0.22 µM | 510 | – | 6.66 | 113 µM | Displacement [13]: 10%
6 | CCCOC(=O)c1c(-c2ccccc2)nc(CCF)c(C(=O)SCC)c1CCC | 76 | < 1 | – | – | 19.8 µM | – | – | Ki [14]: 0.26 µM; inhibition [15]: 15%; Ki [16]: 30.8 µM
7 | CCCOC(=O)c1c(-c2ccccc2F)nc(CC)c(C(=O)SCC)c1CCC | – | – | 0.023 µM | 590 | – | 7.64 | 13.5 µM | Ki [16]: 8.63 µM
